In general, inhibition refers to the share of the control response that was lost under treatment. What is called IC50 is the concentration needed to halve the response being measured. A higher IC50 goes with a need for much substance.

The source of these data is ChEMBL document CHEMBL3627693, “Novel aminotetrazole derivatives as selective STAT3 non-peptide inhibitors” (Eur J Med Chem, 2015).

For data set [1], the target named is T1, Signal transducer and activator of transcription 1-alpha/beta (Homo sapiens) (UniProt P42224).
T1 sequence (whole entry): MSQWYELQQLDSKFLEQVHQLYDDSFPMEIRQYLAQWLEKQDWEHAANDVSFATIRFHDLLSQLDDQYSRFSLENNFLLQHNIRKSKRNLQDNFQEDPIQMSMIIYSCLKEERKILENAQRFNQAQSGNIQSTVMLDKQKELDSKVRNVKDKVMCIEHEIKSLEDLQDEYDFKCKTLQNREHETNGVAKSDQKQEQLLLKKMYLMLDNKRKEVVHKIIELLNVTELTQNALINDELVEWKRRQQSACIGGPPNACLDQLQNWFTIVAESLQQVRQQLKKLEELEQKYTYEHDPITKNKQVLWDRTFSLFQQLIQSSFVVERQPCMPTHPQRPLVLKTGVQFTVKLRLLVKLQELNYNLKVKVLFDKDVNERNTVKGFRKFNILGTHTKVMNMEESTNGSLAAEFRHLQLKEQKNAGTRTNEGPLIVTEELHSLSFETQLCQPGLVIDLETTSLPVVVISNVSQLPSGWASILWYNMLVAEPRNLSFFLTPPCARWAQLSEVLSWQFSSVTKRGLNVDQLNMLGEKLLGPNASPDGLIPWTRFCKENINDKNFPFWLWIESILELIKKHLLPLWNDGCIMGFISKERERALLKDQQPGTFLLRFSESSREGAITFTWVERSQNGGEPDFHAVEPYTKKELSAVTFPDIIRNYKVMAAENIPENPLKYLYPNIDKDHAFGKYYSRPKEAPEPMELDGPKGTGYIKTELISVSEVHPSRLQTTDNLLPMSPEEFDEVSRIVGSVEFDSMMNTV
The data set is described as follows: Inhibition of STAT1 (unknown origin) expressed in IFN-gamma induced human HeLa cells at 50 uM incubated for 1 hr by luciferase reporter gene assay. The data set is classed as cell-based. On the technique in general: A reporter such as luciferase makes a cellular process visible.

Data set [2] has as its target T2, Signal transducer and activator of transcription 3 (Homo sapiens, UniProt P40763). Briefly: Inhibition of STAT3 (unknown origin) expressed in Oncostatin M induced human HeLa cells at 50 uM incubated for 1 hr by luciferase reporter gene assay. The data set is classed as cell-based.
For data set [3], the target named is T1, Signal transducer and activator of transcription 1-alpha/beta (Homo sapiens). Briefly: Displacement of fluorescent peptide 5-FAM-G(pTyr)YIKTE- CONH2 from GST-tagged human STAT1b preincubated for 60 mins followed by fluorescent peptide addition measured after 30 mins by fluorescence polarization assay. Summed up: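 GST-tagged human STAT1b preincubated 60 min at room temperature with compound at various concentrations or vehicle in 50 mM NaCl, 10 mM Hepes pH 7.5, 1 mM EDTA, 0.01% Triton X-100, 2 mM DTT. Labelled peptide added to 10 nM final, 30 min room temperature. Fluorescence polarization read with excitation 480, emission 535.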
In general terms: Fluorescence polarisation rises when a labelled molecule tumbles more slowly, as on binding a larger partner.

Data set [4] concerns the target T2, Signal transducer and activator of transcription 3. The data set is described as follows: Inhibition of STAT3 (unknown origin) expressed in Oncostatin M induced human HeLa cells incubated for 1 hr by luciferase reporter gene assay.
Data set [5] shares this target. Briefly: Displacement of fluorescent peptide 5-FAM-G(pTyr)LPQTV-CONH2 from GST-tagged full-length human STAT3 preincubated for 60 mins followed by fluorescent peptide addition measured after 30 mins by fluorescence polarization assay. The procedure, abridged:
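Full-length GST-STAT3 (100 nM) preincubated 60 min at room temperature with compound at various concentrations or vehicle, in 50 mM NaCl, 10 mM Hepes pH 7.5, 1 mM EDTA, 0.01% Triton X-100, 2 mM DTT. Labelled peptide then added to 10 nM final, 30 min room temperature. FP read with excitation 480, emission 535 (P and S pol).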

Data set [6] shares this target. As to conditions: HeLa, 100 uM.
Data set [7] deals with PBL. The data set is described as follows: Induction IFN-gamma production in human PBL cells co-cultured with HT29 cells at 50 uM after 24 hrs by ELISA. It counts as functional, cell-based. For orientation: ELISA stands for enzyme-linked immunosorbent assay.
The test system of data set [8] is CD4-positive T cell. The data set is described as follows: Induction of polarization of C57BL/6 mouse spleen naive CD4+ lymphocytes into Th17 lymphocytes assessed as decrease in ROR-gamma-t transcription at 50 uM. The data set is classed as functional, tissue-based.
Data set [9] has as its target T2, Signal transducer and activator of transcription 3. As to conditions: HeLa, 100 uM. This is another data set of the same source.
The test system of data set [10] is MDA-MB-231. Briefly: Cytotoxicity against human MDA-MB-231 cells transfected with STAT3C assessed as decrease in cell proliferation after 72 hrs by MTT assay. The data set is classed as functional, cell-based.
Data set [11] concerns CD4-positive T cell. The data set is described as follows: Induction of polarization of C57BL/6 mouse spleen naive CD4+ lymphocytes into Treg lymphocytes assessed as decrease in ROR-gamma-t transcription at 50 uM. The data set is classed as functional, tissue-based.
Data set [12] has as its system B9. The data set is described as follows: Cytotoxicity against mouse B9 cells assessed as decrease in cell proliferation at 50 uM after 72 hrs by MTT assay. The data set is classed as functional, cell-based.
Data set [13] deals with CD4-positive T cell. The data set is described as follows: Induction of polarization of C57BL/6 mouse spleen naive CD4+ lymphocytes into Th1 lymphocytes assessed as decrease in Tbet transcription. The data set is classed as functional, tissue-based.
In data set [14] the test system is CD4-positive T cell. The data set is described as follows: Induction of polarization of C57BL/6 mouse spleen naive CD4+ lymphocytes into Treg lymphocytes assessed as decrease in FoxP3 transcription at 50 uM. The data set is classed as functional, tissue-based.
Data set [15] has as its system MDA-MB-231. Briefly: Cytotoxicity against human MDA-MB-231 cells assessed as decrease in cell proliferation after 72 hrs by MTT assay. The data set is classed as functional, cell-based.
The subject of data set [16] is CD4-positive T cell. Briefly: Induction of polarization of C57BL/6 mouse spleen naive CD4+ lymphocytes into Th17 lymphocytes assessed as decrease in FoxP3 transcription at 50 uM. The data set is classed as functional, tissue-based.
The subject of data set [17] is HeLa. Briefly: Cytotoxicity against human HeLa cells at 50 uM. It counts as cell-based.

The source made the active and inactive calls. The calls are words filed in the database; no cut-off is given here.

T2 sequence (P40763 whole entry): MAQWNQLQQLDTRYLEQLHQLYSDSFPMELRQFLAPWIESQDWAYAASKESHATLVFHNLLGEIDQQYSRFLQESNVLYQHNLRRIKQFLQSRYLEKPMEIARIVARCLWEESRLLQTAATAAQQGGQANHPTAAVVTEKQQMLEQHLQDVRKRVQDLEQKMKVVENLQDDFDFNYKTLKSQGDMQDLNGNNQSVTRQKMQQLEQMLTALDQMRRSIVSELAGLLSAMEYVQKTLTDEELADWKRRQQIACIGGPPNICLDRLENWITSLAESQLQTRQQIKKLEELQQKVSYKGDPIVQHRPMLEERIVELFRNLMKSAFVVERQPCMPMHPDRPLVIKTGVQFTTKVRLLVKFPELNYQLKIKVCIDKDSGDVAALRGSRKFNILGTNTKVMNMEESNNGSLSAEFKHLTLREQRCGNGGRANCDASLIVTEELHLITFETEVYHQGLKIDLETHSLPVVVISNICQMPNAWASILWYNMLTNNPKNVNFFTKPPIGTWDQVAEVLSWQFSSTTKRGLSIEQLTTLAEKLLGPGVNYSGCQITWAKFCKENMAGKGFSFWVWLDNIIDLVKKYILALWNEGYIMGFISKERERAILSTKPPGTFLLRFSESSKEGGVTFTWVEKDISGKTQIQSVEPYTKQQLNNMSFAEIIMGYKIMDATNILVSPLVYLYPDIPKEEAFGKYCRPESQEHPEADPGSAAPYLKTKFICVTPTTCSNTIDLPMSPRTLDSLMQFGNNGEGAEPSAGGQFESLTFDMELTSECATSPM

In the case of `COc1cc(CNCC(=O)O)cc(Cl)c1OCc1ccc([N+](=O)[O-])cc1`, the inhibition stood at 13.1% in [1] and 15.3% in data set [2]. Further, the outcome in [3] was Active.

For the molecule `COc1cc(CNc2nn[nH]n2)cc(Cl)c1OCc1ccc([N+](=O)[O-])cc1`, in data set [4], the half-inhibitory concentration (IC50) is 25.7 µM. Besides, the figures for the inhibition in [1] and in [2] were 15.7% and 70.2%, respectively. Also, the outcome in data set [5], in data set [7], in [8], in [11], in data set [14] and in data set [16] was Active. For the same molecule, the inhibition result in [6] and in data set [9] was “Active” in each case. Further, the outcome in [10], in [3] and in [13] was inactive. Besides, the Activity result in data set [12] and in data set [15] was “Dose-dependent effect” in each case.

`COc1cc(CNC#N)cc(Cl)c1OCc1ccc([N+](=O)[O-])cc1`: the inhibition was 48.8% in [1] and 91.8% in [2]. Also, the result in [5] and in [3] was Active.

In the case of `COc1cc(C=O)cc(Cl)c1OCc1ccc([N+](=O)[O-])cc1`, the inhibition in [1] is 62.3%; in [2], 66.4%. Moreover, the outcome in data set [5] and in [3] was Active.

On to `CCOc1cc(/C=C(\C#N)C(=O)NC2CCCCC2C)ccc1OCC(=O)O` (stereo not drawn), for which, in data set [2], the inhibition result was “Active”. For the same molecule, in data set [17], the Activity result is “Toxic”.

For `COc1cc(C=O)cc(Cl)c1OCc1ccc(C)cc1`, the inhibition in data set [1] came to 31.4%; in data set [2] it was 52.4%. In addition, the outcome in [5] and in data set [3] was Active.

As for `Brc1cc2c(cc1COc1ccc(-c3nn[nH]n3)cc1)OCO2`, the inhibition entry in [2] was “Active”. Moreover, the Activity result in data set [17] is “Toxic”.

In the case of `COc1cc(CNc2nn[nH]n2)cc(Cl)c1OCc1ccc(C)cc1`, the inhibition was 11.1% in data set [1] and 53.9% in data set [2]. For the same molecule, the outcome in [5] was Active. The result in data set [3] was inactive.

Consider `COc1cc(NC#N)cc(Cl)c1OCc1ccc(C)cc1`, for which the inhibition was 10.8% in data set [1] and 50.2% in data set [2]. In addition, the result in data set [5] was inactive. In addition, the outcome in [3] was Active.
